DDE Tn6 FP inh = DD(E)-Tn6 binding inhibition, primary FP screen | P02675 | Fibrin DD(E) TRITC-Tn6 fluorescence polarization displacement | inhibition, % at 8.3 µM | 0.21% of 370,000 active | AID 720509;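 active = inhibition above a per-campaign cutoff: mean of compounds within control limits plus 3 SD, cut at about 15% in these data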
ADAM10 inh = inhibitors of human ADAM10. O14672. recombinant ADAM10, EDANS/DABCYL FRET peptide cleavage, 3 h. inhibition, % at 7 µM. 0.62% of 370,000 active. AID 720582;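 active = inhibition above a per-campaign cutoff equal to the mean of compounds falling between control-based bounds plus 3 SD, cut at about 20% in these data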
MT1-MMP act inh = MT1-MMP (human) activation inhibition; P50281; HT1080 RFP-PRO-GFP cells, GFP/RFP ratio fluorescence, overnight; percent of plate control window, DMSO zero; GFP/RFP ratio change, % at 20 µM; 0.061% of 360,000 active;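 active = GFP/RFP ratio change of at least 30% with cell ATP level not reduced by more than half and red fluorescence within 50% of control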
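Assay system: RFP-PRO-GFP reporter HT1080 cells; read-out basis: GFP/RFP fluorescence ratio; benchmarks: DMSO wells and RFP-L50D-GFP cells; doses: 20 µM single dose, 1% DMSO; schedule: overnight cell settling, then overnight compound exposure, 37 °C, 5% CO2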
Tn7 DDE FP = DD(E)-Tn7 binding inhibition, primary FP screen | P02675 | FP displacement of FITC-Tn7 peptide from fibrin DD(E); 0% = median of compound wells per plate | 0.13% of 370,000 active | AID 720508 | inhibition, % at 8.3 µM;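 active = inhibition above the mean of compounds falling within the control limits plus 3 SD of them, cut at about 14% in these data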
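Test system – human fibrin DD(E) · Times – 10 min preincubation, 3 h with tracer, room temperature · Detection – fluorescence polarization of the labelled Tn7 tracer · Measure – percent inhibition normalized to high-control wells · Benchmarks – high control wells with 10 µM unlabelled Aha-Tn7 peptide (full inhibition) · Repeats – singlicate testing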
ADAM17 inh = inhibitors of human ADAM17; P78536; recombinant ADAM17, EDANS/DABCYL FRET peptide cleavage; inhibition, % at 6.95 µM; 0.83% of 370,000 active; AID 720648;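 active = inhibition above the mean of compounds lying between control limits plus 3 SD, set per campaign, cut at about 8.5% in these data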
Target sequence (P78536 215-824 limits assumed): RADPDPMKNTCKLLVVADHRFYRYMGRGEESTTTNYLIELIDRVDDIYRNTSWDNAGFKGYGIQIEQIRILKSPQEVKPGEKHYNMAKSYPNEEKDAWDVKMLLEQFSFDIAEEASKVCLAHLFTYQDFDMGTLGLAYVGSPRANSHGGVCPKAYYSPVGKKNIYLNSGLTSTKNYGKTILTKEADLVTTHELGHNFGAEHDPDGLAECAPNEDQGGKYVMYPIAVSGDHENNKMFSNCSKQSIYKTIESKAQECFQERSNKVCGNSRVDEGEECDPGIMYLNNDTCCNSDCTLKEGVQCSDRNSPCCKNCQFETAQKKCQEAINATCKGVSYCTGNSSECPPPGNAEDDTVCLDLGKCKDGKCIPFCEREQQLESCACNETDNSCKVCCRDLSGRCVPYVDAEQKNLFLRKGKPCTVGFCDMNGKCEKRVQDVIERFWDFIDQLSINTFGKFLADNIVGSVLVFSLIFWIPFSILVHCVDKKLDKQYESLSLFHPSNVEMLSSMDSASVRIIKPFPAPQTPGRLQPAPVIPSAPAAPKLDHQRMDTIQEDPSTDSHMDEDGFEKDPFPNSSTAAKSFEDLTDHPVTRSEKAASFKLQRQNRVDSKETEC
ADAM10 counter = ADAM10 inhibition, counter-screen for ADAM17 exosite hits | shares compounds with ADAM17 inh | recombinant ADAM10, EDANS/DABCYL FRET peptide cleavage, 3 h | inhibition, % at 6.95 µM | 47% of 2,900 active;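 active = mean inhibition over the triplicate runs exceeds the activity threshold set in the earlier primary screen, cut at about 20% in these data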
ADAM17 confirm = confirmation of inhibitors of human ADAM17. shares compounds with ADAM17 inh. recombinant ADAM17, EDANS/DABCYL QFRET peptide cleavage. inhibition, % at 6.95 µM. 65% of 2,900 active;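 active = mean inhibition across replicates above the hit cutoff set in the primary screen, cut at about 8.5% in these data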
Numbers stand for hits. Hits are enriched below; roughly 1.6% of the tested compounds scored in any of these assays.

Screening CS/C(=C\[N+](=O)[O-])Nc1ccc(F)cc1 returned DDE Tn6 FP inh inactive, ADAM10 inh inactive, MT1-MMP act inh inactive, Tn7 DDE FP inactive, ADAM17 inh 13, ADAM10 counter inactive and ADAM17 confirm inactive.
Screening O=C(CSc1nc2ccccc2s1)NNC(=S)Nc1ccc(Cl)cc1 returned DDE Tn6 FP inh inactive, ADAM10 inh inactive, MT1-MMP act inh inactive, Tn7 DDE FP inactive and ADAM17 inh inactive.
Fc1ccc(Cn2c(SCc3ccc(F)c(C(F)(F)F)c3)nnc2C(F)(F)F)cc1 was read as DDE Tn6 FP inh inactive, ADAM10 inh inactive, Tn7 DDE FP inactive, ADAM17 inh 8.8, ADAM10 counter 37 and ADAM17 confirm 17.
Screening COC(=O)C(C(=O)OC)c1ccccc1NS(=O)(=O)c1ccc(C)cc1 returned DDE Tn6 FP inh inactive, ADAM10 inh inactive, MT1-MMP act inh inactive, Tn7 DDE FP inactive and ADAM17 inh inactive.
Screening CC(C)(C)c1ccc(-c2nnc(SCC(=O)Nc3ccc(S(=O)(=O)Nc4nccs4)cc3)n2Cc2ccco2)cc1 returned DDE Tn6 FP inh inactive, ADAM10 inh inactive, Tn7 DDE FP inactive, ADAM17 inh 9.6, ADAM10 counter 22.6 and ADAM17 confirm 13.3.
CC1=CC2=NC(=O)/C(=C\c3cccn3CCOc3cccc(C)c3)C(=N)N2O1 was read as DDE Tn6 FP inh inactive, ADAM10 inh inactive, MT1-MMP act inh inactive, Tn7 DDE FP inactive, ADAM17 inh 8.7, ADAM10 counter inactive and ADAM17 confirm inactive.
O=C(CNC(=S)N(Cc1ccccc1)Cc1ccccc1F)NCc1ccccc1 was read as DDE Tn6 FP inh inactive, ADAM10 inh inactive, MT1-MMP act inh inactive, Tn7 DDE FP inactive, ADAM17 inh 9.1, ADAM10 counter 30 and ADAM17 confirm 13.
Screening CCCCOCC1CN(CCCC)S(=O)(=O)c2c(cccc2N2CCCC2)O1 (configuration not stated) returned DDE Tn6 FP inh inactive, ADAM10 inh inactive, Tn7 DDE FP inactive and ADAM17 inh inactive.
`C/C(=N\NC(=O)CNC(=O)C(c1ccccc1)c1ccccc1)c1ccc(C(C)(C)C)cc1` gave DDE Tn6 FP inh inactive, ADAM10 inh inactive, MT1-MMP act inh inactive, Tn7 DDE FP inactive, ADAM17 inh 10, ADAM10 counter inactive and ADAM17 confirm inactive.
Screening O=C1c2ccccc2C(=O)c2c1cccc2N1CCCC1 returned DDE Tn6 FP inh inactive, ADAM10 inh inactive, MT1-MMP act inh inactive, Tn7 DDE FP inactive and ADAM17 inh inactive.
O=C(CN(c1ccc(Br)cc1)S(=O)(=O)c1ccc(Cl)c([N+](=O)[O-])c1)NCCc1ccccc1 was read as DDE Tn6 FP inh inactive, ADAM10 inh inactive, MT1-MMP act inh inactive, Tn7 DDE FP inactive and ADAM17 inh inactive.
Nc1nc2c(-c3ccc([N+](=O)[O-])cc3)nnn2c2ccccc12 was read as DDE Tn6 FP inh inactive, ADAM10 inh inactive, Tn7 DDE FP inactive and ADAM17 inh inactive.
C=CCN1C[C@H](COC(=O)CSc2ccccc2)Oc2cccc(F)c2S1(=O)=O was read as DDE Tn6 FP inh inactive, ADAM10 inh inactive, Tn7 DDE FP inactive and ADAM17 inh inactive.
`C=CCn1c(N(C)C)nc2c1c(=O)[nH]c(=O)n2C` gave DDE Tn6 FP inh inactive, ADAM10 inh inactive, MT1-MMP act inh inactive, Tn7 DDE FP inactive, ADAM17 inh 9.8, ADAM10 counter inactive and ADAM17 confirm inactive.
Screening COC(=O)CN=C1OC(=O)N2C(=O)C3=C4[C@@H](C[C@H]5C(=O)N(c6ccccc6)C(=O)[C@H]5[C@H]4[C@@]12Cc1ccccc1)[C@H]1C(=O)N(c2ccccc2)C(=O)[C@H]1[C@H]3C returned DDE Tn6 FP inh inactive, ADAM10 inh inactive, MT1-MMP act inh inactive, Tn7 DDE FP inactive, ADAM17 inh 9.8, ADAM10 counter inactive and ADAM17 confirm inactive.
`C[C@H]1[C@@H](OC(=O)Nc2ccc(Br)cc2)CC[C@@]23CCCN2C(=O)CCC[C@@H]13` gave DDE Tn6 FP inh inactive, ADAM10 inh inactive, Tn7 DDE FP inactive and ADAM17 inh inactive.
Screening CCN1C(=O)/C(=C\N2CCCCCC2)SC1=S returned DDE Tn6 FP inh inactive, ADAM10 inh inactive, MT1-MMP act inh inactive, Tn7 DDE FP inactive and ADAM17 inh inactive.
CC1C(=O)N(Cc2cn(CCC3OCCO3)nn2)CCS(=O)(=O)N1Cc1ccc(-c2ccc(F)cc2)cc1 (configuration not stated) was read as DDE Tn6 FP inh inactive, ADAM10 inh inactive, MT1-MMP act inh inactive, Tn7 DDE FP inactive, ADAM17 inh 10, ADAM10 counter inactive and ADAM17 confirm inactive.
`O=C(O)Cn1nc(-c2ccc(F)cc2)oc1=O` gave DDE Tn6 FP inh inactive, ADAM10 inh inactive, MT1-MMP act inh inactive, Tn7 DDE FP inactive and ADAM17 inh inactive.
For COc1cccc(C#Cc2ccc3c(c2)O[C@H](CN(C)S(=O)(=O)c2ccccc2F)[C@H](C)CN([C@H](C)CO)S3(=O)=O)c1 the results were DDE Tn6 FP inh inactive, ADAM10 inh inactive, MT1-MMP act inh inactive, Tn7 DDE FP inactive, ADAM17 inh 11, ADAM10 counter inactive and ADAM17 confirm inactive.
`O=C(N/N=C/c1cccnc1)C1CCCN(S(=O)(=O)c2ccccc2)C1` (configuration not stated) gave DDE Tn6 FP inh inactive, ADAM10 inh inactive, MT1-MMP act inh inactive, Tn7 DDE FP inactive, ADAM17 inh 9.2, ADAM10 counter inactive and ADAM17 confirm inactive.
For COc1cc(CCC(=O)OCC(=O)Nc2cccc(S(=O)(=O)N(C)C)c2)cc(OC)c1OC the results were DDE Tn6 FP inh inactive, ADAM10 inh inactive, MT1-MMP act inh inactive, Tn7 DDE FP inactive and ADAM17 inh inactive.
O=[N+]([O-])c1ccc(Cl)c(C2Nc3cccc4cccc(c34)N2)c1 was read as DDE Tn6 FP inh inactive, ADAM10 inh 32, MT1-MMP act inh inactive, Tn7 DDE FP inactive, ADAM17 inh 11, ADAM10 counter inactive and ADAM17 confirm 10.
`COc1ccc(F)cc1-c1cc(C(=O)NCc2cc(C(F)(F)F)cc(C(F)(F)F)c2)[nH]n1` gave DDE Tn6 FP inh inactive, ADAM10 inh inactive, MT1-MMP act inh inactive, Tn7 DDE FP inactive, ADAM17 inh 12, ADAM10 counter inactive and ADAM17 confirm inactive.

Assay outcomes: PubChem, several laboratories
